Measurements: BindingDB's records for doi:10.1016/j.bmcl.2009.10.078 (Niddk, 2009)

target: T1, Protein Tat (Human immunodeficiency virus type 1 group M subtype B (isolate HXB2), UniProt P04608); test: Inhibition of HIV1 TAT transfected to human HeLa cells assessed as decrease in luminescence after 48 hrs by duel luciferase reporter gene assay
T1 sequence (P04608 whole entry): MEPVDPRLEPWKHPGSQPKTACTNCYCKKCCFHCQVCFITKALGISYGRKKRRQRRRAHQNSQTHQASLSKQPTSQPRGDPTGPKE
How it was run: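 HeLa cells stably carrying HIV-1 Tat and firefly luciferase on one bicistronic mRNA plus an HIV-1 LTR-renilla luciferase reporter. IC50 taken from dose-dependent fall in renilla luminescence (Tat-TAR function); firefly signal monitors Tat expression/cytotoxicity.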

IC50 [µM]	SMILES
0.9	C[C@@H](CN[C@H](CN[C@H](CN[C@H](CNCCC(N)=O)Cc1ccc(O)cc1)Cc1ccc(O)cc1)Cc1ccc(O)cc1)NC[C@H](Cc1ccc(O)cc1)NC[C@H](Cc1ccc(O)cc1)NC[C@H](Cc1ccc(O)cc1)NC[C@@H](N)Cc1ccc(O)cc1
12	NCCCC[C@@H](CN[C@H](CN[C@H](CN[C@H](CNCCC(N)=O)Cc1ccc(O)cc1)Cc1ccc(O)cc1)Cc1ccc(O)cc1)NC[C@H](Cc1ccc(O)cc1)NC[C@@H](N)Cc1ccc(O)cc1
30	NC(=O)CCNC[C@H](Cc1ccc(O)cc1)NC[C@H](Cc1ccc(O)cc1)NC[C@H](Cc1ccc(O)cc1)NC[C@H](Cc1ccc(O)cc1)NC[C@@H](N)Cc1ccc(O)cc1
19	NC(=O)CCNC[C@H](Cc1ccc(O)cc1)NC[C@H](Cc1ccc(O)cc1)NC[C@@H](N)Cc1ccc(O)cc1
10	NCCCC[C@@H](CN[C@H](CNCCC(N)=O)Cc1ccc(O)cc1)NC[C@H](Cc1ccc(O)cc1)NC[C@H](CCCCN)NC[C@H](Cc1c[nH]c2ccccc12)NC[C@@H](N)Cc1ccc(O)cc1
35	NCCCC[C@@H](CN[C@H](CNCCC(N)=O)Cc1ccc(O)cc1)NC[C@H](Cc1ccc(O)cc1)NC[C@H](CCCCN)NC[C@H](Cc1ccc(O)cc1)NC[C@@H](N)Cc1ccc(O)cc1
6	C[C@@H](CN[C@H](CN[C@H](CN[C@H](CNCCC(N)=O)Cc1ccc(O)cc1)Cc1ccc(O)cc1)Cc1ccc(O)cc1)NC[C@H](Cc1ccc(O)cc1)NC[C@@H](N)Cc1ccc(O)cc1
